≈ marks a conversion by molar mass, not a printed value.
Key:
Trichoderma viride [1] = assay: Antifungal activity against Trichoderma viride IAM 5061 treated for 72 hrs followed by sub-cultivated for 5 days by serial dilution method; assay type: functional
How it was run: (§1)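 MFC obtained after the 72 h, 28 °C malt-broth microdilution (spore inoculum about 1.0 × 10^5 per well, compounds from 1 mg/ml DMSO). 2 µl was serially subcultured into 100 µl broth per well and incubated a further 5 days at 28 °C. MFC is the lowest concentration with no visible growth, taken as 99.5% killing of the original inoculum.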

Bacillus cereus [2] = assay: Antibacterial activity against Bacillus cereus clinical isolate after 24 hrs by micro dilution method; assay type: functional
How it was run: (§2)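 Microdilution MIC in 96-well plates. Bacterial suspensions adjusted in sterile saline to 1.0 × 10^5 CFU/ml, giving 1.0 × 10^4 cfu per well in LB broth. Compounds tested at up to 1 mg/ml. Plates incubated 24 h. MIC taken as the lowest concentration with no visible growth under a binocular microscope. OD at 655 nm was also read against a blank and the positive control. Streptomycin and ampicillin were the positive controls.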

Escherichia coli [3] = assay: Antibacterial activity against Escherichia coli ATCC 35210 treated for 24 hrs followed by sub-cultivated for 72 hrs by micro dilution method; assay type: functional
How it was run: (§3)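 2 µl from each well was serially subcultured into 100 µl fresh broth per well and incubated a further 72 h. MBC is the lowest concentration with no visible growth, taken as 99.5% killing of the original inoculum. Streptomycin and ampicillin were the positive controls.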

Staphylococcus aureus [4] = assay: Antibacterial activity against Staphylococcus aureus ATCC 6538 after 24 hrs by micro dilution method; assay type: functional; details: ATCC 6538, 24 h; how it was run: as §2
Penicillium ochrochloron [5] = assay: Antifungal activity against Penicillium ochrochloron ATCC 9112 treated for 72 hrs followed by sub-cultivated for 5 days by serial dilution method; assay type: functional; how it was run: as §1
Escherichia coli [6] = assay: Antibacterial activity against Escherichia coli ATCC 35210 after 24 hrs by micro dilution method; assay type: functional; details: ATCC 35210, 24 h; how it was run: as §2
Talaromyces funiculosus [7] = assay: Antifungal activity against Penicillium funiculosum ATCC 36839 after 72 hrs by serial dilution method; assay type: functional; details: ATCC 36839, 72 h
How it was run: (§4)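 Modified microdilution MIC. Spores were washed from malt agar cultures with sterile 0.85% saline containing 0.1% Tween 80 and adjusted to about 1.0 × 10^5 per 100 µl well in malt broth. Compounds were dissolved in DMSO (1 mg/ml). Plates incubated 72 h at 28 °C. MIC is the lowest concentration with no visible growth under a binocular microscope. Bifonazole and ketoconazole were the references.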

Trichoderma viride [8] = assay: Antifungal activity against Trichoderma viride IAM 5061 after 72 hrs by serial dilution method; assay type: functional; details: IAM 5061, 72 h; how it was run: as §4
Enterobacter cloacae [9] = assay: Antibacterial activity against Enterobacter cloacae human isolate after 24 hrs by micro dilution method; assay type: functional; how it was run: as §2
Aspergillus flavus [10] = assay: Antifungal activity against Aspergillus flavus ATCC 9643 after 72 hrs by serial dilution method; assay type: functional; details: ATCC 9643, 72 h; how it was run: as §4
Aspergillus niger [11] = assay: Antifungal activity against Aspergillus niger ATCC 6275 treated for 72 hrs followed by sub-cultivated for 5 days by serial dilution method; assay type: functional; how it was run: as §1
Aspergillus niger [12] = assay: Antifungal activity against Aspergillus niger ATCC 6275 after 72 hrs by serial dilution method; assay type: functional; details: ATCC 6275, 72 h; how it was run: as §4
Aspergillus flavus [13] = assay: Antifungal activity against Aspergillus flavus ATCC 9643 treated for 72 hrs followed by sub-cultivated for 5 days by serial dilution method; assay type: functional; how it was run: as §1
Aspergillus fumigatus [14] = assay: Antifungal activity against Aspergillus fumigatus human isolate after 72 hrs by serial dilution method; assay type: functional; how it was run: as §4
Talaromyces funiculosus [15] = assay: Antifungal activity against Penicillium funiculosum ATCC 36839 treated for 72 hrs followed by sub-cultivated for 5 days by serial dilution method; assay type: functional; how it was run: as §1
Fulvia fulva [16] = assay: Antifungal activity against Fulvia fulva treated for 72 hrs followed by sub-cultivated for 5 days by serial dilution method; assay type: functional; how it was run: as §1
Penicillium ochrochloron [17] = assay: Antifungal activity against Penicillium ochrochloron ATCC 9112 after 72 hrs by serial dilution method; assay type: functional; details: ATCC 9112, 72 h; how it was run: as §4
Bacillus cereus [18] = assay: Antibacterial activity against Bacillus cereus clinical isolate treated for 24 hrs followed by sub-cultivated for 72 hrs by micro dilution method; assay type: functional; how it was run: as §3
Aspergillus versicolor [19] = assay: Antifungal activity against Aspergillus versicolor ATCC 11730 after 72 hrs by serial dilution method; assay type: functional; details: ATCC 11730, 72 h; how it was run: as §4
Micrococcus flavus [20] = assay: Antibacterial activity against Micrococcus flavus ATCC 10240 after 24 hrs by micro dilution method; assay type: functional; details: ATCC 10240, 24 h; how it was run: as §2
Staphylococcus aureus [21] = assay: Antibacterial activity against Staphylococcus aureus ATCC 6538 treated for 24 hrs followed by sub-cultivated for 72 hrs by micro dilution method; assay type: functional; how it was run: as §3
Micrococcus flavus [22] = assay: Antibacterial activity against Micrococcus flavus ATCC 10240 treated for 24 hrs followed by sub-cultivated for 72 hrs by micro dilution method; assay type: functional; how it was run: as §3
Aspergillus fumigatus [23] = assay: Antifungal activity against Aspergillus fumigatus human isolate treated for 72 hrs followed by sub-cultivated for 5 days by serial dilution method; assay type: functional; how it was run: as §1
Pseudomonas aeruginosa [24] = assay: Antibacterial activity against Pseudomonas aeruginosa ATCC 27853 after 24 hrs by micro dilution method; assay type: functional; details: ATCC 27853, 24 h; how it was run: as §2
Enterobacter cloacae [25] = assay: Antibacterial activity against Enterobacter cloacae human isolate treated for 24 hrs followed by sub-cultivated for 72 hrs by micro dilution method; assay type: functional; how it was run: as §3
Fulvia fulva [26] = assay: Antifungal activity against Fulvia fulva after 72 hrs by serial dilution method; assay type: functional; how it was run: as §4
Listeria monocytogenes [27] = assay: Antibacterial activity against Listeria monocytogenes NCTC 7973 after 24 hrs by micro dilution method; assay type: functional; details: NCTC 7973, 24 h; how it was run: as §2
Salmonella typhimurium [28] = assay: Antibacterial activity against Salmonella Typhimurium ATCC 13311 after 24 hrs by micro dilution method; assay type: functional, Salmonella enterica subsp. enterica serovar Typhimurium; details: Salmonella enterica, ATCC 13311, 24 h; how it was run: as §2
Listeria monocytogenes [29] = assay: Antibacterial activity against Listeria monocytogenes NCTC 7973 treated for 24 hrs followed by sub-cultivated for 72 hrs by micro dilution method; assay type: functional; how it was run: as §3
Pseudomonas aeruginosa [30] = assay: Antibacterial activity against Pseudomonas aeruginosa ATCC 27853 treated for 24 hrs followed by sub-cultivated for 72 hrs by micro dilution method; assay type: functional; how it was run: as §3
Salmonella typhimurium [31] = assay: Antibacterial activity against Salmonella Typhimurium ATCC 13311 treated for 24 hrs followed by sub-cultivated for 72 hrs by micro dilution method; assay type: functional, Salmonella enterica subsp. enterica serovar Typhimurium; details: Salmonella enterica; how it was run: as §3
Aspergillus versicolor [32] = assay: Antifungal activity against Aspergillus versicolor ATCC 11730 treated for 72 hrs followed by sub-cultivated for 5 days by serial dilution method; assay type: functional; how it was run: as §1

| SMILES | MFC (Trichoderma viride [1]) [µM] | MIC (Bacillus cereus [2]) [µM] | MBC (Escherichia coli [3]) [µM] | MIC (Staphylococcus aureus [4]) [µM] | MFC (Penicillium ochrochloron [5]) [µM] | MIC (Escherichia coli [6]) [µM] | MIC (Talaromyces funiculosus [7]) [µM] | MIC (Trichoderma viride [8]) [µM] | MIC (Enterobacter cloacae [9]) [µM] | MIC (Aspergillus flavus [10]) [µM] | MFC (Aspergillus niger [11]) [µM] | MIC (Aspergillus niger [12]) [µM] | MFC (Aspergillus flavus [13]) [µM] | MIC (Aspergillus fumigatus [14]) [µM] | MFC (Talaromyces funiculosus [15]) [µM] | MFC (Fulvia fulva [16]) [µM] | MIC (Penicillium ochrochloron [17]) [µM] | MBC (Bacillus cereus [18]) [µM] | MIC (Aspergillus versicolor [19]) [µM] | MIC (Micrococcus flavus [20]) [µM] | other results |
| --- | --- | --- | --- | --- | --- | --- | --- | --- | --- | --- | --- | --- | --- | --- | --- | --- | --- | --- | --- | --- | --- |
| CCCn1c(Cc2cc(OC)c(OC)cc2S(=O)(=O)N(C)C)n[nH]c1=S | 130 (≈ 52.1 µg/mL) | 250 (≈ 100 µg/mL) | 500 (≈ 200 µg/mL) | 500 (≈ 200 µg/mL) | 250 (≈ 100 µg/mL) | 500 (≈ 200 µg/mL) | 130 (≈ 52.1 µg/mL) | 60 (≈ 24 µg/mL) | 250 (≈ 100 µg/mL) | 60 (≈ 24 µg/mL) | 130 (≈ 52.1 µg/mL) | 60 (≈ 24 µg/mL) | 130 (≈ 52.1 µg/mL) | 130 (≈ 52.1 µg/mL) | 250 (≈ 100 µg/mL) | 130 (≈ 52.1 µg/mL) | 130 (≈ 52.1 µg/mL) | 500 (≈ 200 µg/mL) | 250 (≈ 100 µg/mL) | 250 (≈ 100 µg/mL) | MBC (Staphylococcus aureus [21]): 500 µM (≈ 200 µg/mL); MBC (Micrococcus flavus [22]): 500 µM (≈ 200 µg/mL); MFC (Aspergillus fumigatus [23]): 250 µM (≈ 100 µg/mL); MIC (Pseudomonas aeruginosa [24]): 500 µM (≈ 200 µg/mL); MBC (Enterobacter cloacae [25]): 250 µM (≈ 100 µg/mL); MIC (Fulvia fulva [26]): 60 µM (≈ 24 µg/mL); MIC (Listeria monocytogenes [27]): 250 µM (≈ 100 µg/mL); MIC (Salmonella typhimurium [28]): 500 µM (≈ 200 µg/mL); MBC (Listeria monocytogenes [29]): 250 µM (≈ 100 µg/mL); MBC (Pseudomonas aeruginosa [30]): 500 µM (≈ 200 µg/mL); MBC (Salmonella typhimurium [31]): 500 µM (≈ 200 µg/mL); MFC (Aspergillus versicolor [32]): 500 µM (≈ 200 µg/mL) |
| COc1cc(Cc2n[nH]c(=S)n2C(C)C)c(S(=O)(=O)N(C)C)cc1OC | 30 (≈ 12 µg/mL) | 250 (≈ 100 µg/mL) | 630 (≈ 252 µg/mL) | 380 (≈ 152 µg/mL) | 380 (≈ 152 µg/mL) | 630 (≈ 252 µg/mL) | 130 (≈ 52.1 µg/mL) | 10 (≈ 4.01 µg/mL) | 630 (≈ 252 µg/mL) | 130 (≈ 52.1 µg/mL) | 380 (≈ 152 µg/mL) | 130 (≈ 52.1 µg/mL) | 380 (≈ 152 µg/mL) | 130 (≈ 52.1 µg/mL) | 250 (≈ 100 µg/mL) | 250 (≈ 100 µg/mL) | 130 (≈ 52.1 µg/mL) | 500 (≈ 200 µg/mL) | 130 (≈ 52.1 µg/mL) | 630 (≈ 252 µg/mL) | MBC (Staphylococcus aureus [21]): 380 µM (≈ 152 µg/mL); MBC (Micrococcus flavus [22]): 630 µM (≈ 252 µg/mL); MFC (Aspergillus fumigatus [23]): 250 µM (≈ 100 µg/mL); MIC (Pseudomonas aeruginosa [24]): 630 µM (≈ 252 µg/mL); MBC (Enterobacter cloacae [25]): 630 µM (≈ 252 µg/mL); MIC (Fulvia fulva [26]): 250 µM (≈ 100 µg/mL); MIC (Listeria monocytogenes [27]): 630 µM (≈ 252 µg/mL); MIC (Salmonella typhimurium [28]): 630 µM (≈ 252 µg/mL); MBC (Listeria monocytogenes [29]): 630 µM (≈ 252 µg/mL); MBC (Pseudomonas aeruginosa [30]): 630 µM (≈ 252 µg/mL); MBC (Salmonella typhimurium [31]): 630 µM (≈ 252 µg/mL); MFC (Aspergillus versicolor [32]): 380 µM (≈ 152 µg/mL) |
